Test results from ChEMBL document CHEMBL1287659, “Phenylmethylene hydantoins as prostate cancer invasion and migration inhibitors. CoMFA approach and QSAR analysis” (Eur J Med Chem, 2010).
Active and inactive are the calls of the source. The rule behind the calls is not given here.

Key:
[1] = test system: PC-3; assay: Antimetastatic activity against human PC3 cells after 24 hrs by wound-healing assay; type: functional, cell-based; conditions: for IC50: PC-3, 24 h
Method in brief: (§1)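 Scratch wound in PC-3 monolayer. Compounds dissolved in DMSO, added in triplicate, DMSO as vehicle control. Incubation 24 h, serum-starved. Cells then fixed and Diff-Quick stained. Cells migrated into the wound counted in three or more random fields at 400×, mean ± SEM per field. IC50 by nonlinear regression of log concentration versus cells/well.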

[2] = test system: PC-3; assay: Antimetastatic activity against human PC3 cells at 100 uM after 24 hrs by wound-healing assay; type: functional; conditions: PC-3, 24 h; method in brief: as §1
[3] = test system: PC-3; assay: Antiinvasive activity against human PC3 cells at 50 uM by cultrex cell invasion assay; type: functional, cell-based
Method in brief: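 Basement membrane extract coated upper chambers (4 h, 37 °C, 5% CO2) seeded with 50,000 PC-3 cells in serum-free RPMI plus compound at 50 µM. Lower chamber: RPMI, 10% FBS, fibronectin and N-formyl-met-leu-phe (10 nM) as chemoattractants. Migration 24 h at 37 °C. Invaded cells loaded with calcein-AM, fluorescence at 485/520 nm, counts from standard curve; n = 3, SD.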

[4] = test system: PC-3; assay: Cytotoxicity against human PC3 cells up to 200 uM after 72 hrs by MTT assay; type: functional, cell-based
Method in brief: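 PC-3 cells seeded at 8 × 10³ per well, attached 24 h. Switched to serum-free RPMI with compound at up to 200 µM, 72 h at 37 °C, 5% CO2. MTT added for 4 h, then solubilization/stop solution. Absorbance read at 570 nm; cells/well from a hemocytometer-based standard curve.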

[5] = test system: PC-3; assay: Ratio of compound IC50 to 5-(4-(ethylthio)benzylidene)imidazolidine-2,4-dione IC50 for human PC3 cells at 100 uM after 24 hrs by wound-healing assay; type: functional
[6] = test system: PC-3; assay: Antimetastatic activity against human PC3 cells at 50 uM after 24 hrs by wound-healing assay; type: functional; conditions: PC-3, 24 h; method in brief: as §1

Compound | IC50 ([1]; read-out: IC50) | IC50 ([1]; read-out: pIC50 (converted)) | inhibition at 100 µM [2] | Activity [3] | other results
CCCOc1ccc(/C=C2\NC(=O)NC2=O)c(OCCC)c1 | 77.1 µM | 77.1 µM | 68.4% | – | –
COc1cc(/C=C2\NC(=O)NC2=O)ccc1OCC(=O)N1CCOCC1 | 94 µM | 94 µM | 33.2% | – | –
CCOc1cc(/C=C2\NC(=O)NC2=O)cc(Br)c1OCC | 35.7 µM | 35.6 µM | 77.5% | Active | –
O=C1NC(=O)/C(=C/c2ccc(N3CCCC3)cc2)N1 | 48.7 µM | 48.6 µM | 75.9% | Active | –
CCCOc1c(Br)cc(/C=C2\NC(=O)NC2=O)cc1OC | 8.1 µM | 8.09 µM | 97.4% | Active | Activity [1]: Dose-dependent effect; Activity [4]: inactive; Ratio IC50 [5]: 5
COc1cc(/C=C2\NC(=O)NC2=O)ccc1OCC(=O)c1ccccc1 | 19.7 µM | 19.7 µM | 91.8% | Active | –
O=C1NC(=O)/C(=C/c2ccc(OCc3ccc(F)cc3)cc2)N1 | 23.8 µM | 23.8 µM | 76.3% | Active | –
COc1cc(/C=C2\NC(=O)NC2=O)ccc1OCC(=O)N1CCCC1 | 86 µM | 85.9 µM | 36.3% | – | –
CC(C)CCOc1ccc(/C=C2\NC(=O)NC2=O)cc1 | 46.1 µM | 46 µM | 66.7% | – | –
COc1c(/C=C2\NC(=O)NC2=O)ccc(OC(C)(C)C)c1Cl | 91 µM | 91 µM | 39% | – | –
O=C1NC(=O)/C(=C/c2cccc(-c3cccs3)n2)N1 | – | 32.4 µM | – | Active | –
CCCOc1cc(OC)c(/C=C2\NC(=O)NC2=O)c(OC)c1Cl | 187 µM | 187 µM | 19% | – | –

Further lines, with some results ahead:

IC50 ([1]; read-out: IC50) | IC50 ([1]; read-out: pIC50 (converted)) | Compound | inhibition at 100 µM [2] | Activity [3] | other results
60.8 µM | 60.7 µM | CC(C)(C)Oc1ccc(/C=C2\NC(=O)NC2=O)cc1 | 52.7% | – | –
– | 49.7 µM | O=C1NC(=O)/C(=C/c2c[nH]c3ncccc23)N1 | – | – | –
128 µM | 128 µM | O=C1NC(=O)/C(=C/c2ccc(O)cc2)N1 [4-HYDROXYPHENYLMETHYLENE HYDANTOIN] | 34% | – | –
– | 81.8 µM | O=C1NC(=O)/C(=C/c2ccc(O)cn2)N1 | – | – | –
– | 54.2 µM | O=C1NC(=O)/C(=C/c2cnc[nH]2)N1 | – | – | –
110 µM | 110 µM | CCCOc1ccc(/C=C2\NC(=O)NC2=O)c(OC)c1 | 23% | – | –
– | 178 µM | O=C1NC(=O)/C(=C/c2ccncc2)N1 | – | – | –
– | 99.1 µM | O=C1NC(=O)/C(=C/c2cc(O)c[nH]2)N1 | – | – | –
42.9 µM | 42.9 µM | CCSc1ccc(/C=C2\NC(=O)NC2=O)cc1 | – | Active | inhibition at 50 µM [6]: 42.9%
– | 199 µM | O=C1NC(=O)/C(=C/c2cc(I)c[nH]2)N1 | – | – | –
– | 95.1 µM | Cc1nc[nH]c1/C=C1\NC(=O)NC1=O | – | – | –
21.8 µM | 21.8 µM | C#CCOc1c(Cl)cc(/C=C2\NC(=O)NC2=O)cc1OC | 88.8% | Active | –
– | 59.8 µM | COc1cccc(/C=C2\NC(=O)NC2=O)n1 | – | – | –
44.7 µM | 44.7 µM | CSc1ccc(/C=C2\NC(=O)NC2=O)cc1 | 80.9% | Active | –
– | 86.5 µM | O=C1NC(=O)/C(=C/c2cccc3c2NCC3)N1 | – | – | –
– | 155 µM | O=C1NC(=O)/C(=C/c2cccc3c2OCO3)N1 | – | – | –
